Experimental data from ChEMBL document CHEMBL1125589, “Verapamil analogues with restricted molecular flexibility” (1991).

How the values were obtained:
Cavia porcellus [1] = species: Cavia porcellus; assay: Percent inhibition of [Ca2+] induced contraction on K+ depolarized guinea pig aortic strips at […] concentration; format: functional, Aorta
In short: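 Guinea pig aortic strips were depolarized with K+, and contraction was induced with Ca2+. Percent inhibition of that contraction was measured with the test agent at 5·10^-4 M. Results are given as means ± SEM, n = 5-6.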

Cavia porcellus [2] = species: Cavia porcellus; assay: Compound was tested in vitro for ionotropic activity on isolated atria preparations of guinea pig.; format: functional
Cavia porcellus [3] = species: Cavia porcellus; assay: Compound was tested in vitro for chronotropic activity on isolated atria preparations of guinea pig.; format: functional
Cavia porcellus [4] = species: Cavia porcellus; assay: Compound was tested in vitro for chronotropic activity on isolated atria preparations of guinea pig at 10E-6 M concentration; format: functional
In short: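 Chronotropic effect was measured on spontaneously beating isolated guinea pig right atria, with the test agent at 10^-6 M.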

Cavia porcellus [5] = species: Cavia porcellus; assay: Compound was tested in vitro for ionotropic activity on isolated atria preparations of guinea pig at 10E-6 M concentration; format: functional

Compound | Ca2+ antagonistic activity (Cavia porcellus [1]) [%] | Negative ionotropic activity (Cavia porcellus [2]) [%] | Negative chronotropic activity (Cavia porcellus [3]) [%] | Negative chronotropic activity (Cavia porcellus [4]) [%] | Negative ionotropic activity (Cavia porcellus [5]) [%]
COc1ccc(CCN(C)[C@H]2CC[C@@](C#N)(c3ccc(OC)c(OC)c3)CC2)cc1OC | 66 | 56 | 67 |  | 
COc1ccc(CCN(C)CCCC(C#N)(c2ccc(OC)c(OC)c2)C(C)C)cc1OC (centres undefined) [VERAPAMIL] | 79 |  |  | 94 | 60
COc1ccc(CCN(C)[C@H]2CC[C@](C#N)(c3ccc(OC)c(OC)c3)CC2)cc1OC | 59 | 52 | 65 |  | 
